An excerpt weighted towards active compounds, which were near 2.5% of everything screened.
SIRT5 inh = inhibitors of human sirtuin-5 desuccinylase. AID 652115. 330,000 tested, 1.1% active. Purified SirT5, succinyl-peptide AMC, trypsin-coupled fluorescence. Q9NXA8. inhibition, % at 15 µM; in the data active means inhibition above about 15%; inconclusive means no clear call, values can overlap the other calls
E-selectin induc = induces E-selectin expression in human endothelial cells. P16581. HUVEC E-selectin immunofluorescence imaging; normalized: neutral wells 0, TNF-alpha wells 100. activation, % at 7.58 µM. 260,000 tested, 0.37% active. AID 686992;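 active means mean E-selectin-positive cell signal at least 10% of the positive control, reached in at least 60% of replicates, without over 20% cell loss; inconclusive means no rule given, readout overlaps actives, possibly toxicity-flagged; inactive means the rest, including those meeting only one limit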
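Test system – human umbilical vein endothelial cells (HUVEC), E-selectin induction · Input – 3,000 HUVEC seeded per well · Buffer or medium – EGM-2, gelatin · Compound dosing – single-point compound dose · Detection – immunofluorescence imaging · Measure – percent E-selectin-positive cells · Controls – TNF-alpha high, DMSO low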
DENV2 CPE = protects cells from dengue virus 2 cytopathic effect; AID 651640; CPE inhibition, % at 9.99 µM; DENV2-infected cells, cytopathic effect rescue, plate reader; 350,000 tested, 1.7% active; in the data active means CPE inhibition above about 20%, passing the limit was not always enough; inconclusive means no clear call, values can overlap the other calls; tested in BHK-21 cells;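 further: 0% = median of neutral control wells and 100% = median of positive control wells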
PglD inh = blocks C. jejuni PglD acetyltransferase activity | purified PglD enzyme, DTNB colorimetric CoA detection | inhibition, % at 12.5 µM | 360,000 tested, 0.098% active | AID 602405; in the data active means inhibition above about 16%, passing the limit was not always enough; inconclusive means no clear call, values can overlap the other calls
ERAP1 inh = ERAP1 (human) enzyme inhibition. Q9NZ08. recombinant ERAP1, Leu-AMC fluorescence, 60 min. inhibition, % at 10.7 µM. 340,000 tested, 0.15% active. AID 652197;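 active means mean replicate inhibition of at least 30%, or all replicates individually reaching that 30% level; inactive means mean below 30% and not every replicate reaching it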;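 further: 0% = neutral control wells and 100% = L-leucinethiol positive control wells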
Target sequence (Q9NZ08 whole entry, looked up): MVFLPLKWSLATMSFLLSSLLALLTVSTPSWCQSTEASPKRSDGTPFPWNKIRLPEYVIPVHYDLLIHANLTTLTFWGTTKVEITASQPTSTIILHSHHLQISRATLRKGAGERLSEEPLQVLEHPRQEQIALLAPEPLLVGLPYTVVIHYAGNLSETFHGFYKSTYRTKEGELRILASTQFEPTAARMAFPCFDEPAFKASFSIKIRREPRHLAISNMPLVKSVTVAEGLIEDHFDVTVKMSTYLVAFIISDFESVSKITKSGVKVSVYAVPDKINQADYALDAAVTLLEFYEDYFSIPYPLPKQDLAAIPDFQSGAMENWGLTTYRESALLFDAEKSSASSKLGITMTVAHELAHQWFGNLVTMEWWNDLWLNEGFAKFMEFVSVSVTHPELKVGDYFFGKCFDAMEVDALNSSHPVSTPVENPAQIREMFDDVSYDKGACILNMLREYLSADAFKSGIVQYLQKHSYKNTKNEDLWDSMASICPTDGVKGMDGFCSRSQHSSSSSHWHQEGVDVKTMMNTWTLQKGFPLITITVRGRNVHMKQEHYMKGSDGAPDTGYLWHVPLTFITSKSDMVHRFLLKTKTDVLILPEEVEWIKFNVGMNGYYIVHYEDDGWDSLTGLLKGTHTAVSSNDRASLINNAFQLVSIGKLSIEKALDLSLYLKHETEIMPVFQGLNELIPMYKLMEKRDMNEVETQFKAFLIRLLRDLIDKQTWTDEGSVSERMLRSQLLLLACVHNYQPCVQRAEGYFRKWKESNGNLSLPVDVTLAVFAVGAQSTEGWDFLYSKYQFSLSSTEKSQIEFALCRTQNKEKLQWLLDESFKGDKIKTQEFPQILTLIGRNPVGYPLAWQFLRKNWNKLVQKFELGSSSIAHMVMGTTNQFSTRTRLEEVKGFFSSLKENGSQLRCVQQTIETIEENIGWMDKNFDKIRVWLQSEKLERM
Starred values were filed as active, the others as inactive; ? = inconclusive; · = not tested or not shown; ! = repeats disagree.

SMILES	SIRT5 inh	E-selectin induc	DENV2 CPE	PglD inh	ERAP1 inh
CNC[C@H]1Oc2ccc(NC(=O)c3ccncc3)cc2CC(=O)N([C@@H](C)CO)C[C@@H]1C	3	0	-4	2	·
CO[C@H]1CN(C)C(=O)c2ccc(NS(=O)(=O)c3ccccc3)cc2OC[C@H](C)N(Cc2ccccn2)C[C@@H]1C	·	0	36*	2	-1
COc1ccc(C#Cc2ccc([C@@H]3[C@@H](CO)N4CCCCN(S(=O)(=O)c5cn(C)cn5)C[C@H]34)cc2)cc1	2	0	43*	-1	-1
COC(=O)C[C@@H]1C[C@H]2c3cc(NC(=O)Cc4ccncc4)ccc3O[C@H]2[C@H](CO)O1	15*	0	8	2	1
Cc1ccc(S(=O)(=O)N(C)C[C@@H]2Oc3ccc(NC(=O)Cn4cnnn4)cc3CC(=O)N([C@H](C)CO)C[C@@H]2C)cc1	-5	0	31*	-1	2
Cc1ccc(CNC(=O)CCc2ccc(S(=O)(=O)NCC(C)C)cc2)cc1	29*	1	5	1	-1
COc1cccc(CNC(=O)C[C@H]2CC[C@H]3[C@@H](COc4ccc(NS(=O)(=O)c5ccccc5F)cc4C(=O)N3C)O2)c1	3	0	1	2	-3
CCc1cnc(N2[C@H](CO)[C@H](c3ccc(C4=CCCCC4)cc3)[C@@H]2C#N)s1	2	1	29*	-3	2
CCOc1ccc(NC(=O)COC(=O)CNC(=O)c2ccc(-c3ccccc3)cc2)cc1	-5	0	-9	-4	0
C[C@@H]1CN([C@H](C)CO)C(=O)c2cc(C#CC(C)(C)O)cnc2O[C@H]1CN(C)Cc1cncnc1	-2	0	3	2	-1
O=C(Nc1nnc(CCN2CCCCC2)s1)c1ccc(Cl)cc1Cl	-5	·	1	·	0
CC(C)(O)C#Cc1ccc([C@H]2[C@H](CO)N3CCCCN(C(=O)c4ccc(F)cc4)C[C@@H]23)cc1	4	0	21*	2	1
CN(C)c1ccc(C=NNc2ccccn2)c(Cl)c1	17*	1	-2	·	-2
CO[C@H]1CN(C)C(=O)c2cc(NS(=O)(=O)CC(F)(F)F)ccc2OC[C@@H](C)NC[C@H]1C	-4	0	-2	1	18
COc1cc(CN2CC3(CN(C(=O)Nc4c(C)noc4C)C3)c3c(n(C)c4cc(OC)ccc34)[C@@H]2CO)cc(OC)c1	2	0	?	·	-1
COc1ccc2c3c(n(C)c2c1)[C@@H](CO)N(Cc1ccccc1Cl)CC31CN(C(=O)CC2CC2)C1	12	0	14	·	-2
COc1cccc(OCc2ccc(Cn3nc(NC(=O)NCCc4ccc(OC)c(OC)c4)c4ccccc43)cc2)c1	35*	1	-2	4	0
CCOC(=O)N1CCC(NC(=O)c2cccc3c2C(=O)N(CCOC)C3)CC1	-1	-2	62*	-2	10
Cc1ccc(-c2ccc([C@@H]3[C@@H](CO)N4CCCCN(S(=O)(=O)c5cccc(C)c5)C[C@@H]34)cc2)cc1	17*	·	1	-2	0
Cc1ccc(SC(=O)c2c(C)noc2-c2cc(C)on2)cc1	-3	2	41*	-4	·
CCCNC(=O)C(Cc1ccc(I)cc1)NC(=O)c1ccc(C#N)cc1 (stereo unspecified)	·	0	33*	0	-1
CCNC(=O)C[C@H]1CC[C@@H]2[C@H](COc3ccc(NC(=O)c4cscn4)cc3C(=O)N2C)O1	2	0	7	1	-3
CCCC#Cc1cnc2c(c1)C(=O)N([C@@H](C)CO)C[C@@H](C)[C@@H](CN(C)C(=O)Nc1ccc(OC)cc1)O2	2	-1	-11	1	1
COCC(=O)Nc1ccc2c(c1)OC[C@H](C)N(Cc1ccccn1)C[C@H](C)[C@H](OC)CN(C)C2=O	1	1	3	-3	-3
Cc1nc(S/C(=C/c2ccc(-c3cc(Cl)ccc3C)o2)C(=O)O)n[nH]1	-6	9	-1	·	0
CC(C)(/C=N/O)/[N+]([O-])=C/c1ccccc1	2	7	-1	2	1
O=C(C[C@@H]1CC[C@H]2[C@@H](COC[C@@H](O)CN2S(=O)(=O)c2cccc(Cl)c2)O1)N1CCOCC1	-2	0	24*	-2	-1
COc1ccc(C(=O)c2[nH]c(N)c(C(=O)NCCc3c[nH]c4ccccc34)c2-c2ccccc2C(F)(F)F)cc1	·	0	-5	·	1

Screening results deposited in PubChem BioAssay by Broad Institute.
